# Source: ChEMBL document CHEMBL3632581, “Dimers of Melampomagnolide B Exhibit Potent Anticancer Activity against Hematological and Solid Tumor Cells” (J Med Chem, 2015)
# How the values were obtained:
# [1] = tested on: HL-60(TB); assay: Cytotoxicity against human HL-60(TB) cells after 48 hrs by SRB assay; type: functional; settings: HL-60, 48 h
# Method in brief: (§1)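 NCI-60 five-dose screen at 10−8 to 10−4 M. Cells were plated at 5,000–40,000/well in RPMI 1640 with 5% FBS and 2 mM L-glutamine, then preincubated 24 h, and time-zero plates were TCA-fixed. Compound was added from DMSO stocks and exposed 48 h at 37 °C. Cells were TCA-fixed, SRB-stained, and read at 515 nm. LC50 is the concentration halving the cell population through cell death.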
# [2] = tested on: K562; assay: Cytotoxicity against human K562 cells after 48 hrs by SRB assay; type: functional; settings: K562, 48 h; method in brief: as §1
# [3] = tested on: SR; assay: Cytotoxicity against human SR cells after 48 hrs by SRB assay; type: functional
# Method in brief: (§2)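 NCI-60 screen: cells grown in RPMI 1640 with 5% FBS and 2 mM L-glutamine, plated at 5,000–40,000 cells/well by doubling time, and preincubated 24 h at 37 °C before drug. Drug was diluted from DMSO stock and given at five concentrations, 10−4 to 10−8 M, for 48 h. Cells fixed with cold TCA, SRB stained, OD read at 515 nm against time-zero and vehicle plates. LC50 taken as the concentration that halves cell population through cell death.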
# [4] = tested on: A549; assay: Cytotoxicity against human A549 cells after 48 hrs by SRB assay; type: functional; settings: A549, 48 h; method in brief: as §1
# [5] = tested on: HOP-92; assay: Cytotoxicity against human HOP92 cells after 48 hrs by SRB assay; type: functional; settings: HOP-92, 48 h; method in brief: as §1
# [6] = tested on: NCI-H460; assay: Cytotoxicity against human NCI-H460 cells after 48 hrs by SRB assay; type: functional; settings: NCI-H460, 48 h; method in brief: as §1
# [7] = tested on: NCI-H522; assay: Cytotoxicity against human NCI-H522 cells after 48 hrs by SRB assay; type: functional; settings: NCI-H522, 48 h; method in brief: as §1
# [8] = tested on: COLO 205; assay: Cytotoxicity against human COLO205 cells after 48 hrs by SRB assay; type: functional; settings: COLO 205, 48 h; method in brief: as §1
# [9] = tested on: SW-620; assay: Cytotoxicity against human SW620 cells after 48 hrs by SRB assay; type: functional; settings: SW-620, 48 h; method in brief: as §2
# [10] = tested on: SF-539; assay: Cytotoxicity against human SF539 cells after 48 hrs by SRB assay; type: functional; settings: SF-539, 48 h; method in brief: as §1
# [11] = tested on: SNB-75; assay: Cytotoxicity against human SNB75 cells after 48 hrs by SRB assay; type: functional; settings: SNB-75, 48 h; method in brief: as §1
# [12] = tested on: Malme-3M; assay: Cytotoxicity against human MALME-3M cells after 48 hrs by SRB assay; type: functional; method in brief: as §1
# [13] = tested on: M14; assay: Cytotoxicity against human M14 cells after 48 hrs by SRB assay; type: functional; settings: M14, 48 h; method in brief: as §1
# [14] = tested on: MDA-MB-435; assay: Cytotoxicity against human MDA-MB-435 cells after 48 hrs by SRB assay; type: functional; settings: MDA-MB-435, 48 h; method in brief: as §1
# [15] = tested on: SK-MEL-28; assay: Cytotoxicity against human SK-MEL-28 cells after 48 hrs by SRB assay; type: functional; settings: SK-MEL-28, 48 h; method in brief: as §1
# [16] = tested on: SK-MEL-5; assay: Cytotoxicity against human SK-MEL-5 cells after 48 hrs by SRB assay; type: functional; settings: SK-MEL-5, 48 h; method in brief: as §1
# [17] = tested on: UACC-257; assay: Cytotoxicity against human UACC257 cells after 48 hrs by SRB assay; type: functional; settings: UACC-257, 48 h; method in brief: as §2
# [18] = tested on: OVCAR-4; assay: Cytotoxicity against human OVCAR4 cells after 48 hrs by SRB assay; type: functional; settings: OVCAR-4, 48 h; method in brief: as §1
# [19] = tested on: SK-OV-3; assay: Cytotoxicity against human SKOV3 cells after 48 hrs by SRB assay; type: functional; settings: SK-OV-3, 48 h; method in brief: as §1
# [20] = tested on: 786-0; assay: Cytotoxicity against human 786-0 cells after 48 hrs by SRB assay; type: functional; settings: 786-0, 48 h; method in brief: as §1
# [21] = tested on: A498; assay: Cytotoxicity against human A498 cells after 48 hrs by SRB assay; type: functional; settings: A498, 48 h; method in brief: as §1
# [22] = tested on: ACHN; assay: Cytotoxicity against human ACHN cells after 48 hrs by SRB assay; type: functional; method in brief: as §1
# [23] = tested on: CAKI-1; assay: Cytotoxicity against human Caki1 cells after 48 hrs by SRB assay; type: functional; settings: CAKI-1, 48 h; method in brief: as §1
# [24] = tested on: TK-10; assay: Cytotoxicity against human TK10 cells after 48 hrs by SRB assay; type: functional; settings: TK-10, 48 h; method in brief: as §2
# [25] = tested on: UO-31; assay: Cytotoxicity against human UO31 cells after 48 hrs by SRB assay; type: functional; settings: UO-31, 48 h; method in brief: as §2
# [26] = tested on: PC-3; assay: Cytotoxicity against human PC3 cells after 48 hrs by SRB assay; type: functional; settings: PC-3, 48 h; method in brief: as §1
# [27] = tested on: DU-145; assay: Cytotoxicity against human DU145 cells after 48 hrs by SRB assay; type: functional; settings: DU-145, 48 h; method in brief: as §1
# [28] = Cytotoxicity against human Hs 578T cells after 48 hrs by SRB assay; type: functional; method in brief: as §1
# [29] = tested on: BT-549; assay: Cytotoxicity against human BT549 cells after 48 hrs by SRB assay; type: functional; settings: BT-549, 48 h; method in brief: as §1
# [30] = Antileukemic activity against human AML01 cells after 24 hrs by annexin V/7-AAD staining-based flow cytometric analysis; type: functional, cell-based
# Method in brief: (§3)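 Primary AML specimens from consenting donors, isolated by Ficoll-Paque gradient and sometimes cryopreserved. Cells were held 1 h in serum-free IMDM with 20% BIT 9500, LDL and β-mercaptoethanol before drug (DMSO stock diluted in PBS, ≤0.5% DMSO final). Exposure was 24 h over 0.5-10 μM. Annexin V/7-AAD double-negative cells, normalized to vehicle, gave the EC50. Run in triplicate.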
# [31] = Antileukemic activity against human AML02 cells after 24 hrs by annexin V/7-AAD staining-based flow cytometric analysis; type: functional, cell-based; method in brief: as §3
# [32] = Antileukemic activity against human AML04 cells after 24 hrs by annexin V/7-AAD staining-based flow cytometric analysis; type: functional, cell-based; method in brief: as §3
# [33] = Cytotoxicity against hematopoietic progenitor cells isolated from human umbilical cord blood by annexin V staining-based flow cytometric analysis; type: cell-based
# Method in brief: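 Cord-blood mononuclear cells from Ficoll-Paque were plated in serum-free medium, with drug from a DMSO stock (≤0.5% DMSO final). Cells were stained for CD34, CD45 and annexin V. The non-apoptotic fraction (annexin V-negative within the CD34+CD45dim compartment) was normalized to vehicle, and EC50 was fitted where possible. Triplicate.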
# [34] = Potency index, ratio of parthenolide EC50 to compound EC50 for human M9-ENL1 cells; type: functional
# [35] = read-out: LC50 (the source's name)
structure (smiles),measurement,setting,value
C=C1C(=O)O[C@H]2[C@H]1CC/C(COC(=O)NCCCCNC(=O)OC/C1=C/CC[C@@]3(C)O[C@H]3[C@H]3OC(=O)C(=C)[C@@H]3CC1)=C\CC[C@@]1(C)O[C@@H]21,GI50,[1],0.25 µM
same,CC50,[1]; [35],> 100 µM
same,GI50,[2],0.66 µM
same,CC50,[2]; [35],> 100 µM
same,GI50,[3],0.54 µM
same,CC50,[3]; [35],> 100 µM
same,GI50,[4],8.02 µM
same,CC50,[4]; [35],58.7 µM
same,GI50,[5],0.28 µM
same,CC50,[5]; [35],46.1 µM
same,GI50,[6],4.61 µM
same,CC50,[6]; [35],60.7 µM
same,GI50,[7],0.16 µM
same,CC50,[7]; [35],0.84 µM
same,GI50,[8],0.46 µM
same,CC50,[8]; [35],5.79 µM
same,GI50,[9],0.58 µM
same,CC50,[9]; [35],5.56 µM
same,GI50,[10],1.55 µM
same,CC50,[10]; [35],8.84 µM
same,GI50,[11],2.19 µM
same,CC50,[11]; [35],66.3 µM
same,GI50,[12],0.45 µM
same,CC50,[12]; [35],8.43 µM
same,GI50,[13],1.97 µM
same,CC50,[13]; [35],16.3 µM
same,GI50,[14],1.24 µM
same,CC50,[14]; [35],9.42 µM
same,GI50,[15],0.52 µM
same,CC50,[15]; [35],8.08 µM
same,GI50,[16],3.33 µM
same,CC50,[16]; [35],41.4 µM
same,GI50,[17],1.68 µM
same,CC50,[17]; [35],22.9 µM
same,GI50,[18],1.77 µM
same,CC50,[18]; [35],30.5 µM
same,GI50,[19],12.7 µM
same,CC50,[19]; [35],50.4 µM
same,GI50,[20],1.99 µM
same,CC50,[20]; [35],9.11 µM
same,GI50,[21],6.36 µM
same,CC50,[21]; [35],43.9 µM
same,GI50,[22],3.44 µM
same,CC50,[22]; [35],39.8 µM
same,GI50,[23],10.8 µM
same,CC50,[23]; [35],49.1 µM
same,GI50,[24],1.61 µM
same,CC50,[24]; [35],11.3 µM
same,GI50,[25],7.61 µM
same,CC50,[25]; [35],47.7 µM
same,GI50,[26],2.55 µM
same,LC50 (concentration killing half the cell population),[26],30.5 µM
same,GI50,[27],3.21 µM
same,LC50 (concentration killing half the cells),[27],33.8 µM
same,GI50,[28],2.54 µM
same,CC50,[28]; [35],> 100 µM
same,GI50,[29],1.6 µM
same,LC50,[29],8.23 µM
same,EC50,[30],2.2 µM
same,EC50,[31],2 µM
same,EC50,[32],4.2 µM
same,EC50,[33],> 10 µM
same,Ratio EC50,[34],2
